This is a sample that favours compounds with a hit; in the whole collection about 2.3% have one here.
OXTR agonist = agonists of human oxytocin receptor | P30559 | CHO-OTR cells, Fluo-8 calcium fluorescence; normalized: DMSO 0%, oxytocin 100% | activation, % at 3 µM | 0.32% of 320,000 active | AID 2435;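 active = activation above the mean of all tested compounds plus 3 SD, cutoff set per screening run, cut at about 20% in these data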;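 note: peak over basal fluorescence ratio from a 100 s FLIPR kinetic read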
Target sequence (P30559 whole entry, looked up): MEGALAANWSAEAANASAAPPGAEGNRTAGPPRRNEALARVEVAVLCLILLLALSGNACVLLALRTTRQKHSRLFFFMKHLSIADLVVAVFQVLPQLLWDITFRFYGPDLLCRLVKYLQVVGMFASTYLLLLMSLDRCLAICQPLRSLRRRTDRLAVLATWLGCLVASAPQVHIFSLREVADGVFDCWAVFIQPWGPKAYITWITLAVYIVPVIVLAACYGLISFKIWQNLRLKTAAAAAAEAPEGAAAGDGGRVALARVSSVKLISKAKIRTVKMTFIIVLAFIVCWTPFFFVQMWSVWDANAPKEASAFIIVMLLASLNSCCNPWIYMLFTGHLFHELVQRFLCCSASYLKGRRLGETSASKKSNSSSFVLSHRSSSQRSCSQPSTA
V1R ag counter = V1a receptor agonism, counter-screen for OXTR agonists; P37288; CHO-V1R cells, Fluo-8 calcium fluorescence, agonist mode; 0% DMSO, 100% 3 nM vasopressin; activation, % at 3 µM; 0.25% of 320,000 active;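 active = activation above the mean activation of all tested compounds plus 3 SD, per screening run, cut at about 20% in these data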;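 note: signal is peak over basal fluorescence ratio across a 100 second FLIPR read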
OXTR potentiate = human OXTR potentiation; P30559; CHO-OTR cells, Fluo-8 calcium fluorescence, potentiator mode; 0% = oxytocin EC15, 100% = EC100; activation, % at 3 µM; 0.061% of 320,000 active; AID 2445;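 active = activation above that plate's cutoff, the mean activation of tested compounds plus 3 SD, cut at about 6.6% in these data, passing the limit was not always enough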
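test system = CHO-OTR cells, human receptor | compound = single-point 3.0 µM | schedule = 6 min compound pre-incubation at room temperature, 100 s kinetic read | signal = Fluo-8 no-wash calcium dye fluorescence, excitation 470-495 nm, emission 515-575 nm | repeats = single well per compound, singlicate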
TAAR1 antagonist = human TAAR1 antagonism. CHO RD-HGA16 TAAR1, Fluo-8 calcium fluorescence, antagonist. inhibition, % at 3 µM. 1.5% of 360,000 active;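 active = inhibition above a per-plate cutoff, the mean inhibition of test compounds on that plate plus 3 SD, cut at about 49% in these data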
Target sequence (Q96RJ0 whole entry, looked up): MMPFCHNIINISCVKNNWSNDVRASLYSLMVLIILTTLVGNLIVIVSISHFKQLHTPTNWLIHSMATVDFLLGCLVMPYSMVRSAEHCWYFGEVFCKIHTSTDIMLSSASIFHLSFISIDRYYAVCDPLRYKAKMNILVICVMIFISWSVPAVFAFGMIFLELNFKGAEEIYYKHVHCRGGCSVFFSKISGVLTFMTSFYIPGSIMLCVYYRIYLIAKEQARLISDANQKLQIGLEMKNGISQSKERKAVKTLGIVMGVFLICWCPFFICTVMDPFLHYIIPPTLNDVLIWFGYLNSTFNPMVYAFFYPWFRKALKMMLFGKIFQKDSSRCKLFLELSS
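Test system – hTAAR1-expressing CHO RD-HGA16 cells, Gα16-coupled · Reagent – β-PEA at EC80 concentration, post-compound challenge · Compound dosing – 3 µM, single point · Timing – 140 s kinetic read after compound, 140 s after agonist · Detection – Fluo-8 intracellular calcium dye fluorescence, real-time kinetic reads · Control set – DMSO and EC80 PEA controls · Repeats – n of 1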
TAAR1 agonist = human TAAR1 agonism; Q96RJ0; CHO RD-HGA16 TAAR1, Fluo-8 calcium fluorescence; vehicle wells 0%, saturating PEA agonist 100%; activation, % at 3 µM; 0.99% of 360,000 active;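 active = activation above the mean activation of all test compounds in the run plus 3 SD, cut at about 38% in these data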
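System: CHO-derived RD-HGA16 cells with stable Gα16 and human TAAR1. Times: 17-24 h plating, Fluo-8 75 min 37 °C, 30 min RT. Measured by: calcium-sensitive Fluo-8 signal, excitation 470-495, emission 515-575 nm. Read-out basis: % activation relative to PEA EC100 response. Control set: DMSO and PEA EC100. Repeats: no replicates (n 1).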
TAAR1 ag conf = human TAAR1 agonism, confirmed. shares compounds with TAAR1 agonist. CHO RD-HGA16 TAAR1, Fluo-8 calcium fluorescence; scaled: DMSO 0%, maximal phenethylamine 100%. activation, % at 3 µM. 82% of 2,400 active. AID 651783;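 active = activation above a cutoff set at the run's mean compound activation plus 3 SD, cut at about 39% in these data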
Ga16 ag counter = nonselective agonist in parental cells, TAAR1 agonist counter-screen. activation, % at 3 µM. CHO-Ga16 parental, Fluo-8 calcium fluorescence; normalized to maximal ATP response, DMSO zero. 50% of 2,400 active. shares compounds with TAAR1 agonist;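 active = activation above the run cutoff, the mean activation over all tested wells plus 3 SD, cut at about 12% in these data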
TAAR1 desensitize = counter-screen for human TAAR1 agonists: agonists that desensitize TAAR1; shares compounds with TAAR1 agonist; inhibition, % at 3 µM; CHO RD-HGA16 hTAAR1, Fluo-8 calcium, beta-PEA response inhibition; 46% of 2,400 active;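 active = inhibition above the run cutoff, the mean inhibition of all test compounds plus 3 SD, cut at about 49% in these data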;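 note: beta-PEA stimulus applied at its EC80; loss of beta-PEA calcium signal after compound pretreatment read as receptor desensitization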
Ga16 antag count = nonselective Ga16 antagonism, counter-screen; shares compounds with TAAR1 agonist; CHO-Ga16 ATP-induced calcium, Fluo-8 fluorescence; inhibition, % at 3 µM; 39% of 2,400 active; AID 651952;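 active = inhibition above the plate's mean compound inhibition plus 3 SD, computed per plate, cut at about 22% in these data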
Of the large screens only hits and unclear results are named; the others gave an inactive call (follow-up assays come after a bar, where shown).

CCCSc1nnc(NC(=O)c2nc(SC)ncc2Cl)s1	none
CCOC(=O)[C@]12CCC=C1N(Cc1ccc3c(c1)OCO3)C(=O)[C@H](CC(=O)N1CCCC1)C2	none (no result: OXTR agonist, V1R ag counter, OXTR potentiate)
O=c1c2ccc(Cl)cc2nc(-c2cccc(C(F)(F)F)c2)n1O	TAAR1 agonist 52 | TAAR1 ag conf inactive | Ga16 ag counter 32 | TAAR1 desensitize inactive | Ga16 antag count inactive
COc1ncnc2c1ncn2CCCNCC(C)c1ccccc1 (stereo not given)	TAAR1 agonist 65 (no result: OXTR agonist, V1R ag counter, OXTR potentiate) | TAAR1 ag conf 81 | Ga16 ag counter inactive | TAAR1 desensitize 50 | Ga16 antag count inactive
COc1cccc(N2CN(CCc3ccccc3)CNC2=S)c1	TAAR1 antagonist 81, TAAR1 agonist 96 | TAAR1 ag conf 93 | Ga16 ag counter inactive | TAAR1 desensitize 80 | Ga16 antag count inactive
O=c1cc(-c2ccccc2)nc2nc(-c3ccco3)[nH]n12	none
O=C(NC(=S)N1CCCCCC1)c1cccc([N+](=O)[O-])c1	none
O=C(COC(=O)Cc1ccc(F)cc1)Nc1ccc(Cl)cn1	none
COCCNC(=O)CSc1n[nH]c(=O)n1CCc1ccccc1	none
O=C(COc1ccc(S(=O)(=O)N2CCCC2)cc1Cl)NC1CC1	none
O=C(O)/C=C/C(=O)NCCC1=CCCCC1	TAAR1 antagonist 84, TAAR1 agonist 73 | TAAR1 ag conf 95 | Ga16 ag counter inactive | TAAR1 desensitize 97 | Ga16 antag count inactive
O=C(CC1CCCC1)N[C@H](C(=O)N1CCC[C@H]1C(=O)NCCc1ccccc1Cl)c1ccccc1	TAAR1 antagonist 53, TAAR1 agonist 55 (no result: OXTR agonist, V1R ag counter, OXTR potentiate) | TAAR1 ag conf 86 | Ga16 ag counter inactive | TAAR1 desensitize 79 | Ga16 antag count inactive
Cc1ccc(S(=O)(=O)Nc2ccc(NC(=O)c3c(F)c(F)c(F)c(F)c3F)cc2)cc1	OXTR agonist 37, V1R ag counter 27, TAAR1 antagonist 66, TAAR1 agonist 117 | TAAR1 ag conf 115 | Ga16 ag counter 71 | TAAR1 desensitize 100 | Ga16 antag count 67
CC(Cc1ccccc1)N/C=C1\CC(=O)NC1=O (stereo not given)	TAAR1 antagonist 53, TAAR1 agonist 74 | TAAR1 ag conf 72 | Ga16 ag counter inactive | TAAR1 desensitize inactive | Ga16 antag count inactive
COc1cc(C(=O)OCC(=O)N2CCCC2=O)cc(OC)c1C	none
Cc1ccc(NC(=O)c2ccc(S(=O)(=O)N3CCOCC3)cc2)cc1	none
CCCCN(C)CCC(=O)Nc1ccc2c(c1)CCC2	TAAR1 agonist 44 | TAAR1 ag conf 69 | Ga16 ag counter inactive | TAAR1 desensitize inactive | Ga16 antag count inactive
Cc1cccc(C(=O)NC(=S)NNC(=O)c2ccc(Cl)cc2)c1	OXTR agonist 98, V1R ag counter 112, TAAR1 antagonist 104, TAAR1 agonist 171 | TAAR1 ag conf 159 | Ga16 ag counter 121 | TAAR1 desensitize 107 | Ga16 antag count 93
CC(C)Cc1ccc(C(C)C(=O)Nc2ccc(O)cc2)cc1 (stereo not given)	OXTR agonist 50, V1R ag counter 44, TAAR1 antagonist 93, TAAR1 agonist 119 | TAAR1 ag conf 108 | Ga16 ag counter 71 | TAAR1 desensitize 101 | Ga16 antag count 82
Cc1cnc(NC(=O)CSc2nnc(-c3ccccc3)o2)s1	none
C=CCc1cc(Cl)ccc1OCCOCCNC(C)(C)C	none
Cc1ccc(C(=O)N/C(=C\c2ccco2)C(=O)N2CCCCC2)cc1	none
Clc1ccc(OCCNCCc2ccccc2)cc1	TAAR1 agonist 81 | TAAR1 ag conf 92 | Ga16 ag counter inactive | TAAR1 desensitize 75 | Ga16 antag count inactive
COc1ccc(C(=O)NC(=S)NNC(=O)c2ccc(C)cc2)cc1	OXTR agonist 82, V1R ag counter 108, TAAR1 antagonist 106, TAAR1 agonist 170 | TAAR1 ag conf 157 | Ga16 ag counter 124 | TAAR1 desensitize 105 | Ga16 antag count 70
CCC(C)(C)NC(=O)C(c1cccc(OC)c1)N(C(=O)c1ccn[nH]1)c1cccc(OC)c1 (stereo not given)	TAAR1 agonist 50 | TAAR1 ag conf inactive | Ga16 ag counter 14 | TAAR1 desensitize inactive | Ga16 antag count 28
O=S1CC/C(=N\O)c2ccccc21 (stereo not given)	none
CC1(c2ccc3c(c2)OCCCO3)NC(=O)N(CC(=O)NCCc2ccc(F)cc2)C1=O (stereo not given)	none (no result: OXTR agonist, V1R ag counter, OXTR potentiate)
CN(CC(=O)NCc1ccccc1)CC(=O)Nc1ccc(Cl)c(C(F)(F)F)c1	OXTR agonist 23, V1R ag counter 21, TAAR1 agonist 73 | TAAR1 ag conf 82 | Ga16 ag counter 25 | TAAR1 desensitize 60 | Ga16 antag count 34
Oc1ccc(C=NCCc2ccccc2)cc1	none (no result: TAAR1 antagonist, TAAR1 agonist) | Ga16 ag counter inactive | Ga16 antag count inactive
O=C(COc1cccc2cccnc12)N1CCc2ccccc2C1	TAAR1 agonist 52 | TAAR1 ag conf inactive | Ga16 ag counter inactive | TAAR1 desensitize inactive | Ga16 antag count inactive
Cc1ccc(-c2c(C(=O)N/N=C/c3ccsc3)nnn2-c2nonc2N)cc1	OXTR agonist 39, V1R ag counter 36, TAAR1 antagonist 50, TAAR1 agonist 133 | TAAR1 ag conf 125 | Ga16 ag counter 90 | TAAR1 desensitize 72 | Ga16 antag count 34
Cc1nc2ccccc2c(=O)n1/N=C/c1ccccc1O	none
Cc1ccc(C(=O)NC(=S)NNC(=O)CC#N)cc1	none
COc1cc(C(=S)N2CCCC2)cc(OC)c1OC	none
O=[N+]([O-])c1nn(-c2cccc(Cl)c2)n(O)c1=NCc1cccnc1	none
NC(Cc1ccc(C(F)(F)F)cc1)c1csc(Nc2nccc(C(F)(F)F)n2)n1 (stereo not given)	TAAR1 agonist 61 (no result: OXTR agonist, V1R ag counter, OXTR potentiate) | TAAR1 ag conf 43 | Ga16 ag counter 20 | TAAR1 desensitize inactive | Ga16 antag count 23
CNc1nc(NC)nc(NNC(=O)c2ccccc2)n1	none (no result: OXTR agonist, V1R ag counter, OXTR potentiate)
Cc1c(CN2CCCC(C)C2)c(O)n(CCO)c(=O)c1C#N (stereo not given)	none (no result: TAAR1 antagonist, TAAR1 agonist) | Ga16 ag counter inactive | Ga16 antag count inactive
CCN1CCN(C(c2cccnc2)c2c(NC(=O)c3ccco3)sc(C)c2C)CC1 (stereo not given)	none
CCOC(=O)Cc1ccc(Nc2nc(NC)nc3ccsc23)cc1	none (no result: OXTR agonist, V1R ag counter, OXTR potentiate)

Source: PubChem BioAssay
